According to ChEMBL document CHEMBL2311431, “Synthesis and biological evaluation of some 5-arylidene-2-(1,3-thiazol-2-ylimino)-1,3-thiazolidin-4-ones as dual anti-inflammatory/antimicrobial agents” (Bioorg Med Chem, 2013):
In brackets after ≈: the same amount, converted by molar mass.

Experiments:
Trichoderma viride [1] = experiment: Antifungal activity against Trichoderma viride IAM 5061 after 72 hrs by serial dilution technique; assay type: functional; conditions: IAM 5061, 72 h
Procedure, shortened: (§1)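 Serial dilution in malt broth; compounds from 1 mg/ml stocks in 5% DMSO; 72 h at 28 °C. MIC is the lowest concentration with no visible growth under a binocular microscope. Run in duplicate, repeated three times.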

Aspergillus niger [2] = experiment: Fungicidal activity against Aspergillus niger ATCC 6275 after 72 hrs by serial subcultivation method; assay type: functional; conditions: ATCC 6275, 72 h
Pseudomonas aeruginosa [3] = experiment: Bactericidal activity against Pseudomonas aeruginosa ATCC 27853 after 72 hrs by serial subcultivation method; assay type: functional; conditions: ATCC 27853, 72 h
Aspergillus niger [4] = experiment: Antifungal activity against Aspergillus niger ATCC 6275 after 72 hrs by serial dilution technique; assay type: functional; conditions: ATCC 6275, 72 h; procedure, shortened: as §1
Bacillus cereus [5] = experiment: Antibacterial activity against Bacillus cereus clinical isolate after 24 hr by microdilution test; assay type: functional
Procedure, shortened: (§2)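 Broth microdilution in LB medium, about 1.0×10^4 cfu per well; compounds from 1 mg/ml stocks in 5% DMSO. Incubated 24 h. MIC is the lowest concentration with no visible growth under a binocular microscope. Run in duplicate, repeated three times.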

Staphylococcus aureus [6] = experiment: Antibacterial activity against Staphylococcus aureus ATCC 6538 after 24 hr by microdilution test; assay type: functional; conditions: ATCC 6538, 24 h; procedure, shortened: as §2
Trichoderma viride [7] = experiment: Fungicidal activity against Trichoderma viride IAM 5061 after 72 hrs by serial subcultivation method; assay type: functional; conditions: IAM 5061, 72 h
Escherichia coli [8] = experiment: Antibacterial activity against Escherichia coli ATCC 35210 after 24 hr by microdilution test; assay type: functional; conditions: ATCC 35210, 24 h; procedure, shortened: as §2
Penicillium ochrochloron [9] = experiment: Antifungal activity against Penicillium ochrochloron ATCC 9112 after 72 hrs by serial dilution technique; assay type: functional; conditions: ATCC 9112, 72 h; procedure, shortened: as §1
Aspergillus fumigatus [10] = experiment: Antifungal activity against Aspergillus fumigatus after 72 hrs by serial dilution technique; assay type: functional; procedure, shortened: as §1
Pseudomonas aeruginosa [11] = experiment: Antibacterial activity against Pseudomonas aeruginosa ATCC 27853 after 24 hr by microdilution test; assay type: functional; conditions: ATCC 27853, 24 h; procedure, shortened: as §2
Bacillus cereus [12] = experiment: Bactericidal activity against Bacillus cereus clinical isolate after 72 hrs by serial subcultivation method; assay type: functional
Aspergillus flavus [13] = experiment: Fungicidal activity against Aspergillus flavus ATCC 9643 after 72 hrs by serial subcultivation method; assay type: functional; conditions: ATCC 9643, 72 h
Penicillium ochrochloron [14] = experiment: Fungicidal activity against Penicillium ochrochloron ATCC 9112 after 72 hrs by serial subcultivation method; assay type: functional; conditions: ATCC 9112, 72 h
Talaromyces funiculosus [15] = experiment: Antifungal activity against Penicillium funiculosum ATCC 36839 after 72 hrs by serial dilution technique; assay type: functional; conditions: ATCC 36839, 72 h; procedure, shortened: as §1
Mus musculus [16] = experiment: Antiinflammatory activity in AKR mouse assessed as inhibition of carrageenan-induced paw edema at 0.01 mmol/kg, ip measured after 3.5 hrs of carrageenan-challenge; assay type: functional
Procedure, shortened: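 AKR mice of both sexes (pregnant females excluded), 6-10 per group, fasted during the experiment. Edema induced by intradermal 0.05 mL of 2% carrageenin into the right hind paw. Compound given at 0.01 mmol/kg ip, suspended in water with Tween-80, at the same time as carrageenin.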

Listeria monocytogenes [17] = experiment: Bactericidal activity against Listeria monocytogenes NCTC 7973 after 72 hrs by serial subcultivation method; assay type: functional; conditions: NCTC 7973, 72 h
Micrococcus flavus [18] = experiment: Bactericidal activity against Micrococcus flavus ATCC 10240 after 72 hrs by serial subcultivation method; assay type: functional; conditions: ATCC 10240, 72 h
[19] = biological target: T1, Prostaglandin G/H synthase 1 (Ovis aries) (UniProt P05979); experiment: Inhibition of ovine COX1 assessed as inhibition of PGF2a production by enzyme immunoassay; design: concentration or dose not given beside the values; conditions: concentration not given here
T1 sequence (whole entry): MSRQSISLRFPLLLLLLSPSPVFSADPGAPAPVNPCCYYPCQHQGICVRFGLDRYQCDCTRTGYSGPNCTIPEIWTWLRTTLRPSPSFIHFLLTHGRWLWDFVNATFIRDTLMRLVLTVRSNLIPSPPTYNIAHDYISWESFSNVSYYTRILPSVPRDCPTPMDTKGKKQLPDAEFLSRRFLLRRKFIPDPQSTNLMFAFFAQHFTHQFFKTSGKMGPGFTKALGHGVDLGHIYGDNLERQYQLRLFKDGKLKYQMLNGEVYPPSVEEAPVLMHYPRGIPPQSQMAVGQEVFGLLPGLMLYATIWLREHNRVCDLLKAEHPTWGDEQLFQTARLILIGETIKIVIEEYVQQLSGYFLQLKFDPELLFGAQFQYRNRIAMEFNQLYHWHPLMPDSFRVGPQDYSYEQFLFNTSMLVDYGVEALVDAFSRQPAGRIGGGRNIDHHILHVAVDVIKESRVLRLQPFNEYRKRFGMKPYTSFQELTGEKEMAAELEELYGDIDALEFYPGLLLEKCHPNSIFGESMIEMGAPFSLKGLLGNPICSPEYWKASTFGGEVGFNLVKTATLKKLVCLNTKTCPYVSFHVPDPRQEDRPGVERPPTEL
Procedure, shortened: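 Ovine COX-1 from a commercial screening kit, tested with 0.1 µM arachidonic acid, which is below the saturating level. COX-derived PGH2 is reduced by SnCl2 to PGF2a, quantified by enzyme immunoassay with a broad prostaglandin antibody. At least triplicate.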

Staphylococcus aureus [20] = experiment: Bactericidal activity against Staphylococcus aureus ATCC 6538 after 72 hrs by serial subcultivation method; assay type: functional; conditions: ATCC 6538, 72 h
[21] = Inhibition of soybean lipoxygenase assessed as inhibition of sodium linolate conversion to 13-hydroperoxylinoleic acid after 4 mins by spectrophotometry; design: species or system Glycine max; conditions: read-out: IC50
Aspergillus fumigatus [22] = experiment: Fungicidal activity against Aspergillus fumigatus after 72 hrs by serial subcultivation method; assay type: functional
Mus musculus [23] = experiment: Acute toxicity in AKR mouse up to 0.5 mmol/kg, ip; assay type: organism-based; conditions: in vivo
Listeria monocytogenes [24] = experiment: Antibacterial activity against Listeria monocytogenes NCTC 7973 after 24 hr by microdilution test; assay type: functional; conditions: NCTC 7973, 24 h; procedure, shortened: as §2
Micrococcus flavus [25] = experiment: Antibacterial activity against Micrococcus flavus ATCC 10240 after 24 hr by microdilution test; assay type: functional; conditions: ATCC 10240, 24 h; procedure, shortened: as §2
Escherichia coli [26] = experiment: Bactericidal activity against Escherichia coli ATCC 35210 after 72 hrs by serial subcultivation method; assay type: functional; conditions: ATCC 35210, 72 h
Talaromyces funiculosus [27] = experiment: Fungicidal activity against Penicillium funiculosum ATCC 36839 after 72 hrs by serial subcultivation method; assay type: functional; conditions: ATCC 36839, 72 h
Aspergillus flavus [28] = experiment: Antifungal activity against Aspergillus flavus ATCC 9643 after 72 hrs by serial dilution technique; assay type: functional; conditions: ATCC 9643, 72 h; procedure, shortened: as §1

Compound	MIC (Trichoderma viride [1])	MFC (Aspergillus niger [2])	MBC (Pseudomonas aeruginosa [3])	MIC (Aspergillus niger [4])	MIC (Bacillus cereus [5])	MIC (Staphylococcus aureus [6])	MFC (Trichoderma viride [7])	MIC (Escherichia coli [8])	MIC (Penicillium ochrochloron [9])	MIC (Aspergillus fumigatus [10])	MIC (Pseudomonas aeruginosa [11])	MBC (Bacillus cereus [12])	MFC (Aspergillus flavus [13])	MFC (Penicillium ochrochloron [14])	MIC (Talaromyces funiculosus [15])	inhibition in vivo at 10 µmol/kg (Mus musculus [16])	MBC (Listeria monocytogenes [17])	MBC (Micrococcus flavus [18])	inhibition [19]	MBC (Staphylococcus aureus [20])	also measured
Cc1csc(/N=C2\NC(=O)/C(=C/c3ccccc3Cl)S2)n1	17.9 µM (≈ 6.01 µg/mL)	20.9 µM (≈ 7.02 µg/mL)	119 µM (≈ 40 µg/mL)	14.9 µM (≈ 5 µg/mL)	59.6 µM (≈ 20 µg/mL)	59.6 µM (≈ 20 µg/mL)	20.9 µM (≈ 7.02 µg/mL)	119 µM (≈ 40 µg/mL)	14.9 µM (≈ 5 µg/mL)	17.9 µM (≈ 6.01 µg/mL)	59.6 µM (≈ 20 µg/mL)	119 µM (≈ 40 µg/mL)	20.9 µM (≈ 7.02 µg/mL)	20.9 µM (≈ 7.02 µg/mL)	17.9 µM (≈ 6.01 µg/mL)	43%	119 µM (≈ 40 µg/mL)	59.6 µM (≈ 20 µg/mL)	97%	119 µM (≈ 40 µg/mL)	IC50 [21]: 79 µM; MFC (Aspergillus fumigatus [22]): 20.9 µM (≈ 7.02 µg/mL); Activity (Mus musculus [23]): Non-toxic; MIC (Listeria monocytogenes [24]): 119 µM (≈ 40 µg/mL); MIC (Micrococcus flavus [25]): 29.8 µM (≈ 10 µg/mL); MBC (Escherichia coli [26]): 119 µM (≈ 40 µg/mL); MFC (Talaromyces funiculosus [27]): 20.9 µM (≈ 7.02 µg/mL); MIC (Aspergillus flavus [28]): 20.9 µM (≈ 7.02 µg/mL)
Cc1cnc(/N=C2\NC(=O)/C(=C/c3ccc([N+](=O)[O-])cc3)S2)s1	15.8 µM (≈ 5.47 µg/mL)	31.5 µM (≈ 10.9 µg/mL)	116 µM (≈ 40.2 µg/mL)	15.8 µM (≈ 5.47 µg/mL)	29 µM (≈ 10 µg/mL)	116 µM (≈ 40.2 µg/mL)	31.5 µM (≈ 10.9 µg/mL)	116 µM (≈ 40.2 µg/mL)	15.8 µM (≈ 5.47 µg/mL)	15.8 µM (≈ 5.47 µg/mL)	29 µM (≈ 10 µg/mL)	29 µM (≈ 10 µg/mL)	31.5 µM (≈ 10.9 µg/mL)	31.5 µM (≈ 10.9 µg/mL)	15.8 µM (≈ 5.47 µg/mL)	55.4%	29 µM (≈ 10 µg/mL)	29 µM (≈ 10 µg/mL)	68%	232 µM (≈ 80.4 µg/mL)	IC50 [21]: 79 µM; MFC (Aspergillus fumigatus [22]): 31.5 µM (≈ 10.9 µg/mL); Activity (Mus musculus [23]): Non-toxic; MIC (Listeria monocytogenes [24]): 29 µM (≈ 10 µg/mL); MIC (Micrococcus flavus [25]): 29 µM (≈ 10 µg/mL); MBC (Escherichia coli [26]): 232 µM (≈ 80.4 µg/mL); MFC (Talaromyces funiculosus [27]): 31.5 µM (≈ 10.9 µg/mL); MIC (Aspergillus flavus [28]): 15.8 µM (≈ 5.47 µg/mL)
